Assay outcomes as filed in PubChem BioAssay.
This is a sample that favours compounds with a hit; in the whole collection about 4.6% have one here.
Pemphigus Ab inh – inhibitors of pemphigus antibody binding to DSG3, primary screen, biochemical, bead-based, flow cytometry, scFv-GFP; binding (percent of control), % at 10 µM; DSG3-coupled beads, scFv-anti-DSG3-GFP binding; active compounds read low; Desmoglein-3 (Homo sapiens), P32926; AID 588358, 2011; 310,000 tested, 0.48% active;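 active = binding more than 3 SD below its plate's average and above zero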;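 note: hits lower antibody fragment binding to DSG3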
ALR inh – inhibitors of human ALR sulfhydryl oxidase, primary screen, biochemical, H2O2 detection, HRP-luminol luminescence, single point; FAD-linked sulfhydryl oxidase ALR (Homo sapiens), P55789; purified ALR, DTT oxidation; inhibition, % (no concentration beside the values); 290,000 tested, 3.8% active; AID 485317, 2010;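 active = mean replicate inhibition above about 79%, with every replicate also reaching it, limit read from the data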
Target sequence (P55789 whole entry, looked up): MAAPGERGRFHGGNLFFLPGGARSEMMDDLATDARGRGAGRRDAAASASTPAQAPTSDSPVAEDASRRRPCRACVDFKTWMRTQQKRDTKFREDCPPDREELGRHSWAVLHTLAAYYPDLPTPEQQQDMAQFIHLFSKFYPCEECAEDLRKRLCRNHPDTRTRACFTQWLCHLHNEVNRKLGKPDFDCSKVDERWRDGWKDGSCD
PolyA inhibitor – polyadenylation inhibitors in yeast reporter cells, primary screen, luminescence, S. cerevisiae; S. cerevisiae SKY197-pL101 polyadenylation reporter, beta-gal luminescence; efflux-impaired pdr1/pdr3 knockout yeast; score 100 = 6 SD above DMSO; activity score, % at 12 µM; 300,000 tested, 0.02% active; AID 1875, 2009;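 active = lowest replicate activity score at least 50, where 100 means six control SD above control mean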;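 note: yeast exposed to compound for 9 h at 30 °C; higher score means more reporter readthrough which indicates perturbed polyadenylation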
NALP3 yeast inh – NALP3 inflammasome inhibitors in reconstituted yeast, primary screen, luminescence, uHTS; Yeast reconstituted NLRP3/ASC/caspase-1, beta-gal luminescence, 24 h; inhibition, % at 10 µM; 330,000 tested, 0.39% active;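 active = inhibition of 50% or more; inactive = inhibition below 50%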
Arr AP2 block – inhibitors of beta-arrestin/AP2 binding, primary screen, biochemical, GPCR trafficking, flow cytometry; AID 504490, 2011; FITC-arrestin peptide / GST-AP2 beads; AP2 beta2 appendage carries R879A mutation; inhibition, % at 10 µM; 340,000 tested, 0.31% active;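 active = inhibition above a set limit, near 3 SD of compounds lacking own fluorescence, cut at about 54% in these data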
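Material – GST-tagged AP2 beta2-adaptin appendage (R879A) on 4 µm glutathione beads · Probe or stimulus – fluorescein-tagged arrestin peptide at 50 nM final · Timing – 12 min plus 1 h, RT · Detection – bead flow cytometry, FITC channel · Read-out basis – inhibition as reduced fluorescein signal on beads, percent · Medium – PBS plus Tween 20 (0.05%) and BSA (0.1%)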
NALP1 inh – NALP1 inflammasome inhibitors in reconstituted yeast, colorimetric, S. cerevisiae, triplicate retest. S. cerevisiae NALP1/ASC/caspase-1 growth, X-gal OD620, 72 h. inhibition, % at 10 µM. 280,000 tested, 0.61% active; in the data active = inhibition mostly above about 24%, no sharp cut-off; inactive = mostly below about 32%
Hits are given with their value; – = inactive; ? = inconclusive; · = no result given.

SMILES	Pemphigus Ab inh	ALR inh	PolyA inhibitor	NALP3 yeast inh	Arr AP2 block	NALP1 inh
COC(=O)c1ccc(NC(=O)CSC2=NC(=O)C(c3ccccc3)C(=O)N2)cc1 (configuration not stated)	–	98.9	–	–	–	–
Cc1ccc(S(=O)(=O)c2c(C)cc(C)nc2N2CCOCC2)cc1	–	–	–	–	–	–
CCOc1ccccc1/C=C(/NC(=O)c1ccccc1)C(=O)N1CCCCC1	–	–	–	–	–	–
CC(C)(C)C1CCc2c(sc(NC(=O)C3CC=CCC3C(=O)O)c2C#N)C1 (configuration not stated)	–	97	–	–	–	–
COc1ccc(N2CCN(Cc3nc(N)nc(N4CCCc5ccccc54)n3)CC2)cc1	–	87	–	–	–	–
O=C(NCc1cccnc1)C1C2C=CC(C2)C1C(=O)Nc1cccc(C(F)(F)F)c1 (configuration not stated)	–	·	·	·	·	·
O=C1CC(C(=O)N2CCc3ccccc32)CN1c1ccc(F)cc1 (configuration not stated)	–	·	–	–	–	–
O=S(=O)(c1cccc(C(F)(F)F)c1)N1CCC(c2cc(-c3cccc4ccccc34)n[nH]2)CC1	–	–	–	–	–	37
Cc1ccc(S(=O)(=O)/N=C(\Sc2ccccc2)c2ccccc2)cc1	–	98	–	–	–	–
O=[N+]([O-])c1c(N2CCN(CCO)CC2)nc2ccccn12	–	–	–	–	–	–
CCOc1ccc(NC(=O)N(CCN2CCOCC2)Cc2ccc3c(c2)CCCN3CC)cc1	–	100	–	–	–	–
COc1ccc(NC2c3ccccc3C(=O)N2Cc2ccco2)cc1OC (configuration not stated)	–	99.6	–	–	–	–
COc1ccc(NC(=O)COC(=O)C2CC2)cc1S(=O)(=O)N1CCCCC1	–	–	·	–	–	·
O=C(c1cccc2ccccc12)n1nnc2ccccc21	·	94	–	–	·	·
CCOc1ccc(CCNC(=O)CS(=O)(=O)Cc2nc(-c3ccccc3F)oc2C)cc1	–	–	–	–	–	–
CC(C)Cn1c(=O)c2ccccc2n2c(CCC(=O)NCC3CCCO3)nnc12 (configuration not stated)	–	–	–	–	–	–
COc1cc(NC(=O)CN2C(=O)C(c3ccccc3)=NC23CCCCCC3)cc(OC)c1	–	–	–	–	–	–
COc1ccc(C)cc1Nc1c2c(nc3ccccc13)CCC2	–	?	–	–	–	–
COc1cc(Nc2c3ccccc3nc3ccccc23)cc(OC)c1OC	–	94	–	–	–	–
CCCC(C(=O)O)n1c(O)c(C=C2N=c3ccccc3=N2)sc1=S (configuration not stated)	–	89	–	–	–	·
O=C(O)/C=C\C(=O)Nc1ccc(N2CCN(c3ccc(Cl)c(Cl)c3)CC2)cc1	–	–	–	–	–	–
COc1ccc(NC(=O)c2ccc3c(c2)OCO3)cc1Cl	46	–	–	–	–	–
O=C(O)CCN1c2ccccc2Sc2ccccc21	–	82	–	·	–	–
CC(NS(=O)(=O)c1cccc(Cl)c1F)[C@H](O)c1ccccc1 (some centres not stated)	–	·	·	·	·	·
COc1c(C)oc2cc(O)ccc2c1=O	·	–	–	–	–	–
SMILES	Pemphigus Ab inh	ALR inh	PolyA inhibitor	NALP3 yeast inh	Arr AP2 block	NALP1 inh
COC(=O)c1ccccc1NC(=O)c1sc(=S)n(C)c1N	–	–	–	–	–	–
CCn1ccc(C(=O)Nc2ccc3c(c2)CCC3)n1	–	–	–	–	–	–
COc1cccc(N2CCN(c3ccc4nnc(CCC(=O)Nc5ncccc5C)n4n3)CC2)c1	·	99.2	–	–	–	–
O=C(CCN1CCCCC1)NNC(=S)NC(=O)c1ccc(Br)cc1	–	98.9	–	–	–	–
CCOc1ccc(N(CC(=O)NCCSCc2ccco2)S(=O)(=O)c2ccc(F)cc2)cc1	–	–	–	–	–	–
O=C(CSc1nccn1Cc1ccccc1)Nc1ccccc1	–	99.7	–	–	–	–
O=NC1=C(c2c(O)[nH]c3ccccc23)CCCC1	–	–	–	–	–	–
